Screens (PubChem BioAssay)
Hits are enriched below; roughly 3.2% of the tested compounds scored in any of these assays.
PRMT1 inh – inhibitors of human PRMT1; Q99873; recombinant PRMT1, activity-based probe fluorescence polarization; inhibition, % at 2.79 µM; actives 1.3% (n = 370,000); AID 652257;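 active means inhibition above about 21% made by adding two undisclosed values, limit read from the data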
Target sequence (Q99873 whole entry, looked up): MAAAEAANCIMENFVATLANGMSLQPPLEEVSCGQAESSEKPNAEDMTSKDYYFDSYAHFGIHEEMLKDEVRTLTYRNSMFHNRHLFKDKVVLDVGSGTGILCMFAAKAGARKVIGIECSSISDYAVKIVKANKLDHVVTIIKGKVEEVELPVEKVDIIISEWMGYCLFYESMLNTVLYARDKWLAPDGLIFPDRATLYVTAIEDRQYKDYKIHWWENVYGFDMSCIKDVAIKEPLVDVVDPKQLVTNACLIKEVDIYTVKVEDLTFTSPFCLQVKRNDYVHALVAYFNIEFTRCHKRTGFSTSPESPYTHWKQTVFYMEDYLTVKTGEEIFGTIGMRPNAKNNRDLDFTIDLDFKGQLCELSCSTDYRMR
HTRA1 inh – HTRA1 (human) protease inhibition; Q92743; recombinant HTRA1, FP-rhodamine activity-based probe, fluorescence polarization; inhibition, % at 5.96 µM; actives 0.5% (n = 340,000); in the data active means inhibition above about 36%;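 further: 0% = enzyme with DMSO and 100% = wells lacking enzyme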
DAGLB inh – blocks human DAGLB lipase activity | AID 504411 | actives 0.059% (n = 340,000) | Q8NCG7 | inhibition, % at 5.17 µM | HEK293T DAGLB membrane lysate, EnzChek fluorogenic substrate; in the data active means inhibition above about 34%;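 further: 0% = enzyme with vehicle and 100% = wells lacking enzyme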
rCAG RNA binder – r(CAG) repeat RNA binding. TO-PRO-1 dye displacement fluorescence. inhibition, % at 3 µM. actives 1.3% (n = 370,000);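 active means inhibition above the plate cutoff, the mean of all test compounds on that plate plus 3 SD, cut at about 35% in these data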;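 further: 0% = DMSO alone and 100% = 100 µM mitoxantrone as full dye displacement; higher means more dye released from RNA so lower well fluorescence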
ABHD4 inh – inhibitors of mouse ABHD4; Q8VD66; inhibition, % at 8.92 µM; AID 720543; actives 0.54% (n = 370,000); purified mABHD4, FP-Rh probe fluorescence polarization;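 active means inhibition exceeding the mean over every tested compound plus 3 SD, cut at about 30% in these data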;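 further: 0% = plate median of compound wells and 100% = S159A mutant with DMSO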
Target sequence (Q8VD66 whole entry, looked up): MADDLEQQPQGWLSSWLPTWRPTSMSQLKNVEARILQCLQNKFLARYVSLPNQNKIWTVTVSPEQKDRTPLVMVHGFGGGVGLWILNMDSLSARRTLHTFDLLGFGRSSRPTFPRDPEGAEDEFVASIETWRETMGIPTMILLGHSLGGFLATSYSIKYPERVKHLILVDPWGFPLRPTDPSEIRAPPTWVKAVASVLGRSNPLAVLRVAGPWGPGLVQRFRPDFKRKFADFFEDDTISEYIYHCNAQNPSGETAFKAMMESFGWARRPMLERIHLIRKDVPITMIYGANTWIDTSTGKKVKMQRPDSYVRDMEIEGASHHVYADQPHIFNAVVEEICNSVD
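Assay system: mABHD4 protein; medium: HEPES pH 7.0, NaCl, Pluronic buffer; dosing: 8.92 µM, single dose; schedule: 45 min + 60 min at 25 °C; signal: FP readout, ex 525 nm / em 598 nm; read-out: normalized percent inhibition of probe labeling; repeats: single replicate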
LEDGF integ inh – blocks HIV-1 LEDGF/p75-dependent DNA integration; TR-FRET IN-LEDGF/p75 DNA integration, Eu/Cy5; inhibition, % at 3.7 µM; actives 0.64% (n = 370,000);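 active means inhibition above the screen-wide mean plus 3 SD, cut at about 13% in these data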;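 further: signal is the Cy5 over europium emission ratio at 671 and 618 nm; 0% = plate median of compound wells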
rCAG binder conf – r(CAG) RNA repeat binding, confirmation | shares compounds with rCAG RNA binder | actives 70% (n = 4,300) | inhibition, % at 3 µM | AID 652065 | TO-PRO-1 dye displacement fluorescence;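 active means inhibition above a per-plate cutoff, the mean inhibition of sample wells plus 3 SD, cut at about 35% in these data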;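 further: loss of TO-PRO-1 fluorescence as compound displaces dye from 1x1 AA loop RNA; 0% = DMSO only wells and 100% = 100 µM mitoxantrone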
DNA CAG counter – counter-screen for rCAG RNA binders: DNA CAG dye complex inhibitors; inhibition, % at 3 µM; AID 652068; actives 94% (n = 4,300); d(CAG) DNA oligo TO-PRO-1 dye displacement, fluorescence; shares compounds with rCAG RNA binder;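 active means inhibition above its plate's cutoff, the mean test-well inhibition plus 3 SD, cut at about 4.8% in these data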;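 further: 0% = DNA dye mix with DMSO and 100% = 100 µM mitoxantrone; hits displace the dye from DNA and so lower well fluorescence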
dCAG dye DR – disrupts DNA CAG TO-PRO-1 complex in dose response; shares compounds with rCAG RNA binder; DNA CAG/GTC duplex TO-PRO-1 dye displacement fluorescence; IC50, µM; actives 20% (n = 250); in the data active means IC50 below about 10 µM
* marks the source's active call; other numbers are inactive results; i = inactive; · = no result shown.

SMILES | PRMT1 inh | HTRA1 inh | DAGLB inh | rCAG RNA binder | ABHD4 inh | LEDGF integ inh | rCAG binder conf | DNA CAG counter | others
COc1cc(C2CC(c3ccccc3)=NN2c2ccccc2)ccc1OCC(=O)O (stereo unspecified) | 5 | -4 | 7 | 41* | -5 | 1 | 50* | 15*
CN(C)c1ccc(C(=O)OCc2ccccc2)cc1 | 2 | -10 | -18 | 0 | -2 | 1 | · | ·
CC1(C(=O)NS(=O)(=O)c2ccc(C#N)cc2)CCN1C(=O)Cc1cccc2ccccc12 (stereo unspecified) | 3 | · | · | 12 | 9 | 2 | · | ·
CC(C)Cc1nnc(NC(=O)c2ccc3c(c2)NC(=O)C(C)S3)s1 (stereo unspecified) | 1 | 5 | 1 | -1 | 1 | 1 | · | ·
Fc1ccccc1/C=N/Nc1ccc(Cl)nn1 | -1 | 0 | 0 | 1 | -1 | 0 | · | ·
COc1ccccc1NC(=O)NN1CCCCC1 | -4 | 10 | -2 | -5 | 2 | 2 | · | ·
O=C(Nc1ccc(S(=O)(=O)N2CCOCC2)cc1)c1cc(-c2cc(Cl)ccc2O)n[nH]1 | -4 | -64 | 2 | 46* | -96 | 1 | 50* | 21*
N#CCSc1n[nH]c2nc3c(c(=O)n12)C1(CCCC1)Cc1ccccc1-3 | 9 | -4 | 11 | 50* | 1 | 2 | 55* | 18* | dCAG dye DR=i
CCCc1cc(=O)[nH]c(SCC(=O)Nc2ccc(C)c(S(=O)(=O)N3CCCCC3)c2)n1 | 3 | -8 | 3 | 42* | 1 | -6 | 37* | 10*
Cn1c(=O)n(C)c2cc(NS(=O)(=O)c3ccccc3)ccc21 | · | 7 | -1 | · | · | · | · | ·
O=C(O)c1cc(S(=O)(=O)Nc2ccc(OCc3ccccc3)cc2)ccc1Br | 1 | -1 | 13 | 45* | -2 | 0 | 28 | 7.5*
C=C(C)Cn1c(CCNC(=O)c2ccco2)nc2ccccc21 | 0 | -1 | -4 | -2 | -3 | 4 | · | ·
Cc1ccc(C(=O)Nc2cccc([N+](=O)[O-])c2)cc1S(=O)(=O)Nc1ccc(NC(=O)c2ccccc2)cc1 | 0 | -88 | -5 | 55* | -98 | -1 | 41* | 21*
CN(C(=O)CSc1nc2cc([N+](=O)[O-])ccc2n1-c1ccc(F)cc1)C1CCS(=O)(=O)C1 (stereo unspecified) | 4 | -3 | 3 | 2 | 10 | -4 | · | ·
O=C(c1cccc(S(=O)(=O)Nc2ccccc2Cl)c1)N1CCN(c2ccccc2O)CC1 | 2 | -3 | 4 | 41* | 1 | -2 | 31 | 9.3*
CCOc1cc(Br)cc(/C=C2\SC(=Nc3ccccc3)NC2=O)c1O | 24* | -8 | 5 | 67* | -6 | -2 | 83* | 47*
CCOC(=O)[C@]12CCCC=C1N(Cc1cccc3ccccc13)C(=O)[C@H](CC(=O)NCc1cccs1)C2 | -4 | · | · | 7 | -26 | 3 | · | ·
O=C(OCC12CC3CC(CC(C3)C1)C2)c1ccc(NCc2cc(O)ccc2O)cc1 | 10 | 23 | 1 | 26 | 23 | 3 | · | ·
Cn1ccc2c(N3CCCCC3)cc3c(c21)C1CCC3C1 (stereo unspecified) | 2 | · | · | 7 | 14 | 1 | · | ·
O=C(O)c1ccccc1C(=O)Nc1nc(-c2ccc3ccccc3c2)cs1 | 6 | -16 | 5 | 70* | -18 | 2 | 63* | 26*
Cc1ccc(Nc2nnc(SCC(O)=C(C#N)c3nc4ccccc4[nH]3)s2)c(C)c1 | 3 | 12 | 7 | 57* | 11 | 3 | 45* | 21*
COc1ccccc1NC(=O)c1csc2c1CCC(C)C2 (stereo unspecified) | 4 | -16 | -8 | -1 | 8 | -4 | · | ·
O=C(NCC(=O)N(c1ccc2c(c1)OCO2)C(C(=O)NC1CCCC1)c1ccncc1)c1ccco1 (stereo unspecified) | 1 | 4 | 1 | -3 | 6 | 4 | · | ·
NS(=O)(=O)c1ccc(Nc2nc(-c3ccc4ccccc4c3)cs2)cc1 | 21 | 2 | 2 | 52* | -43 | -6 | 36* | 20*
Cc1ccc(OCC(=O)Nc2cc(C(=O)O)cc(C(=O)O)c2)cc1C | 16 | 12 | -2 | 7 | 3 | 2 | · | ·
SMILES | PRMT1 inh | HTRA1 inh | DAGLB inh | rCAG RNA binder | ABHD4 inh | LEDGF integ inh | rCAG binder conf | DNA CAG counter | others
NC(=O)c1ccc(NCC2COc3ccccc3O2)c([N+](=O)[O-])c1 (stereo unspecified) | 3 | 1 | 4 | 3 | 5 | -1 | · | ·
C/C(=N\OCc1nc2ccccc2c(=O)n1/N=C/c1cc(C)cc([N+](=O)[O-])c1O)c1ccccc1 | 0 | 0 | 1 | 56* | 8 | 0 | 64* | 25*
O=c1cc(-c2ccccc2)[nH]n1-c1nc2ccccc2[nH]1 | -1 | 20 | 18 | 65* | 12 | 3 | 16 | 9.1*
Cc1cc(C)c2ccc(C)[n+]([O-])c2c1O | 6 | 1 | -1 | -3 | 6 | 1 | · | ·
CCOC(=O)c1sc(NC(=O)Cc2ccc(F)cc2)nc1C | -7 | 4 | 1 | -1 | 2 | 5 | · | ·
Cc1ccc(S(=O)(=O)Nc2nc(C)c(C(=O)Nc3ccccc3)s2)cc1 | -2 | -12 | 6 | 36* | 6 | 1 | 19 | 2
Cc1ccc(-c2cc(C(=O)Nc3ccc(S(=O)(=O)Nc4cc(C)on4)cc3)c3ccccc3n2)c(C)c1 | 1 | -79 | 12 | 79* | -67 | -3 | 82* | 53*
CC(=O)c1c(C(C)=O)c(C)n(Cc2ccccc2)c1C | -2 | 7 | 0 | -4 | 3 | 2 | · | ·
CCOC(=O)c1c(CC(C)C)csc1NC(=O)c1ccccc1C(=O)O | 1 | -2 | 9 | 47* | 6 | 1 | 45* | 12*
COc1ccc(C2=NN(c3ccccc3)C(c3cn(CCC(=O)O)nc3-c3ccccc3)C2)cc1 (stereo unspecified) | -3 | 6 | 5 | 39* | 10 | 1 | 46* | 12*
O=C(OCCC12CC3CC(CC(C3)C1)C2)c1ccc(NCc2cc(O)ccc2O)cc1 | 8 | -2 | 7 | 36* | 15 | 6 | 27 | 11*
O=C(Nc1ccc(N2CCOCC2)c2nonc12)C1CCCC1 | -2 | 11 | 1 | 2 | 8 | 6 | · | ·
